Laboratory results reported in PubChem BioAssay.
Records with an inconclusive call do not appear. Calls of active or inactive are those of the source.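 Rule for the calls, unless noted: active = viability at or below 27.92% in each of two runs, the all-compound median minus 4 SD; inconclusive = no clear call, values can overlap the other calls; inactive = the rest.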

Columns and labels:
[1] = S. cerevisiae growth inhibition in permissive medium (OD615), pilot counter-assay for S. cerevisiae lifespan shortening project, permissive growth control (AID 705;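 active = growth inhibition above 25% in both replicates, a cutoff set 3 SD above the mean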); settings: OD615, 24 h, at 10 µM, stronger effect = higher value
Outline: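 System: Engineered DeaD yeast | Buffer or medium: SC raffinose/galactose permissive medium | Doses: 10 µM single dose, 0.25% DMSO | Times: 24 h exposure, 30 °C | Measured by: OD615 turbidity read | Read-out: Yeast growth inhibition indicated by reduced 24 h OD615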

[2] = S. cerevisiae growth inhibition in restrictive medium, OD615, pilot screen, restrictive growth control, yeast lifespan reduction project (AID 706;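 active = growth inhibition above a set limit, 3 SD over mean compound inhibition, in both replicates, cut at about 43% in these data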;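 note: modified DeaD lifespan yeast strain shifted to restrictive glucose medium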); settings: OD615, 48 h, at 10 µM, stronger effect = higher value
Outline: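 Assay system: engineered S. cerevisiae DeaD strain; Buffer or medium: CSMM-D glucose medium; Dosing: 10 µM compound, 0.25% DMSO; Times: cell pre-growth 4 h, compound exposure 48 h, 30 °C; Detection: absorbance (optical density) measured at 615 nm.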

[3] = doxorubicin toxicity protection in MRP-1 cells – H69AR cells, CellTiter-Glo, duplicate, MRP-1 activator project, pilot screen (AID 807;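 active = viability increase at or above a cutoff of the median across tested compounds plus 3 SD, cut at about 8.5% in these data, passing the limit was not always enough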;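 note: compound pretreatment 18-22 h then 72 h combined with doxorubicin; 0% = doxorubicin alone and 100% = vehicle without doxorubicin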); settings: H69AR viability with doxorubicin, CellTiter-Glo luminescence; at 10 µM; stronger effect = higher value
[4] = viability of HCT116 without oncogenic beta-catenin – human colon tumor cells, pilot screen (AID 823;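 active = cell viability at or below a set limit in both duplicate runs, the limit being the all-compound median minus 4 SD, cut at about 23% in these data, passing the limit was not always enough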;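 note: 0% = wells killed by 20 µM Hyamine and 100% = untreated DMSO cell wells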); settings: HCT116 beta-catenin knockout viability, CellTiter-Glo, 60 h; at 10 µM; stronger effect = lower value
[5] = viability of PTEN-null HCT116 cells – cell-based, HCT116 clonal line, CellTiter-Glo, pilot screen (AID 824); settings: HCT116 PTEN-deleted viability, 60 h, at 10 µM, stronger effect = lower value;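 note: 0% = 20 µM Hyamine control and 100% = vehicle cell control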
[6] = RAM pathway blockade in budding yeast – dse1pr::URA3 reporter, 5-FOA selection, pilot screen (AID 869;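 active = inhibition over a set limit, the all-compound mean plus 3 SD, in both replicate runs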;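 note: 0% = DMSO wells with no growth and 100% = 10 µM 1-NA-PP1 with full growth; RAM network block rescues cells from 5-FOA so hits raise OD615 growth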); settings: S. cerevisiae dse1pr::URA3 5-FOA growth, OD615, 2 d; at 10 µM; stronger effect = higher value; strain carries analog-sensitive mutant Cbk1 kinase
[7] = RAM signaling pathway blockade in yeast – S. cerevisiae, Pdr1DBD-CYC8 efflux-inhibited sensitized strain, primary screen (AID 1298;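 active = RAM network inhibition above 8.4% in each of two replicates, 3 SD over the compound average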;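 note: 0% = DMSO untreated cells without growth and 100% = 10 µM 1-NA-PP1 full growth; higher means more yeast growth rescued from 5-FOA killing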); settings: S. cerevisiae cbk1-as DSE1-URA3 strain, 5-FOA growth OD615, 2 d; at 50 µM; stronger effect = higher value

CCCC(=O)C1=C(SCC)CC(C)(C)C(C(=O)OC)C1=O (configuration not stated)
inactive: growth inhibition [1] -14.4% | growth inhibition [2] -21.5% | viability increase [3] -2.57% | viability [4] 86.5% | viability [5] 91.8% | inhibition [6] -0.035% | RAM network inhibition [7] 3.4%

Cc1cc(NCc2ccccc2)nc(-c2ccccc2O)n1
inactive: growth inhibition [1] -1.8% | growth inhibition [2] -4.48% | viability increase [3] -1.24% | viability [4] 69.5% | viability [5] 70% | inhibition [6] 0.345% | RAM network inhibition [7] 0.61%

COC(=O)Cn1c(=NC(=O)C2CC2)sc2c(C)cc(C)cc21
inactive: growth inhibition [1] -12.3% | growth inhibition [2] -19% | viability increase [3] -2.07% | viability [4] 92.9% | viability [5] 91.4% | inhibition [6] 0.27% | RAM network inhibition [7] 4.34%

COc1ccc(-c2nnnn2C)cc1S(=O)(=O)NCCc1ccccc1
inactive: growth inhibition [1] -8.48% | growth inhibition [2] 2.52% | viability increase [3] 0.12% | viability [4] 97.5% | viability [5] 104% | inhibition [6] 1% | RAM network inhibition [7] 3.03%

Cc1ccc(-n2ncc3c(N4CCC5(CC4)OCCO5)ncnc32)c(C)c1
inactive: growth inhibition [1] 1.21% | growth inhibition [2] 6.06% | viability increase [3] -7.95% | viability [4] 80.3% | viability [5] 83.8% | inhibition [6] 0.765% | RAM network inhibition [7] -1.04%

Cc1ccccc1OCC(O)Cn1c(NCCN(C)C)nc2c1c(=O)n(C)c(=O)n2C (configuration not stated)
inactive: growth inhibition [1] -13.3% | growth inhibition [2] 2.24% | viability increase [3] -1.92% | viability [4] 93.5% | viability [5] 99.4% | inhibition [6] 2.01% | RAM network inhibition [7] 1.15%

Nc1ccc(-c2nc3ccc(N)cc3o2)cc1
inactive: growth inhibition [1] 0.07% | growth inhibition [2] 7.21% | viability increase [3] -1.18% | viability [4] 100% | viability [5] 86.8% | inhibition [6] 3.98% | RAM network inhibition [7] 6.51%

COc1ccc(-n2c(Cn3c(=O)sc4ccccc43)nnc2SCC(=O)N2CCOCC2)cc1
inactive: growth inhibition [1] -0.33% | growth inhibition [2] 7.95% | viability increase [3] 0.3% | viability [4] 102% | viability [5] 97% | inhibition [6] 0.235% | RAM network inhibition [7] 1.66%

O=C(NCCCN1CCOCC1)c1cc(-c2ccc3c(c2)OCO3)nc2ccccc12
inactive: growth inhibition [1] -19.7% | growth inhibition [2] -7.51% | viability increase [3] -3.78% | viability [4] 92.8% | viability [5] 89.3% | inhibition [6] 1.26% | RAM network inhibition [7] 7.64%

O=C(Cn1nc(-c2ccc(Cl)cc2)ccc1=O)NCC1CCCO1 (configuration not stated)
inactive: growth inhibition [1] -1.09% | growth inhibition [2] -10.1% | viability increase [3] -1.53% | viability [4] 92.5% | viability [5] 93.8% | inhibition [6] 1.24% | RAM network inhibition [7] 7.63%

Brc1ccc(-c2noc(COc3ccc4c(c3)CCC4)n2)o1
inactive: growth inhibition [1] -10.2% | growth inhibition [2] -11.6% | viability increase [3] 2.86% | viability [4] 95.8% | viability [5] 105% | inhibition [6] 1.22% | RAM network inhibition [7] 4.46%

Cc1ccc(C(=O)Nc2cccc(C(=O)O)c2)cc1S(=O)(=O)N1CCCCC1
inactive: growth inhibition [1] 5.02% | growth inhibition [2] 11.4% | viability increase [3] 0.18% | viability [4] 96% | viability [5] 100% | inhibition [6] 1.35% | RAM network inhibition [7] 0.1%

CC(=O)c1ccc(N2CCN(C(=O)c3cc4c(-c5ccccc5F)nn(C)c4s3)CC2)cc1
inactive: growth inhibition [1] 3.9% | growth inhibition [2] 2.33% | viability increase [3] -2.9% | viability [4] 66% | viability [5] 78% | inhibition [6] 2.27% | RAM network inhibition [7] 6.5%

Cn1nc(-c2ccc(Cl)cc2)c2cc(C(=O)NCCCN3CCOCC3)sc21
inactive: growth inhibition [1] -3.37% | growth inhibition [2] 5.94% | viability increase [3] -7.82% | inhibition [6] -0.235% | RAM network inhibition [7] -0.16%
active: viability [4] 4.12% | viability [5] 5.19%

Cc1ccc2nc(NC(=O)CCNS(=O)(=O)c3cccs3)sc2c1
inactive: growth inhibition [1] -5.57% | growth inhibition [2] -7.59% | viability increase [3] 3.2% | viability [4] 87% | viability [5] 71.7% | inhibition [6] 0.45% | RAM network inhibition [7] 3.7%

O=C(COC(=O)c1ccc(Br)o1)Nc1nc2ccccc2s1
inactive: growth inhibition [1] -11.2% | growth inhibition [2] -4.01% | viability increase [3] -4.65% | viability [4] 90.5% | viability [5] 87.8% | inhibition [6] 0.75% | RAM network inhibition [7] 1.88%

COc1ccc(-c2nnc3ccc(SCC(=O)N4CCCC4)nn23)cc1
inactive: growth inhibition [1] 3.94% | growth inhibition [2] 1.08% | viability increase [3] -4.23% | viability [4] 101% | viability [5] 99.5% | inhibition [6] 1.44% | RAM network inhibition [7] 0.16%

O=C(CCC1CCCC1)N1CCN(C(=O)c2ccco2)CC1
inactive: growth inhibition [1] -5.94% | growth inhibition [2] -2.57% | viability increase [3] -3.59% | viability [4] 86.3% | viability [5] 83.2% | inhibition [6] 1.39% | RAM network inhibition [7] 0.98%

COc1ccc(C2CC(=O)N3CN(c4ccc(C)c(Cl)c4)CSC3=C2C#N)cc1OC (configuration not stated)
inactive: growth inhibition [1] 2.02% | growth inhibition [2] 21.1% | viability increase [3] -4.27% | viability [4] 85.7% | viability [5] 93.6% | inhibition [6] 0.435% | RAM network inhibition [7] -1.09%

Cn1c(=O)[nH]c(=O)c2c1nc(N1CCN(c3ccccc3)CC1)n2CCSc1ncccn1
inactive: growth inhibition [1] -4.54% | growth inhibition [2] 7.86% | viability increase [3] -2.82% | viability [4] 93% | viability [5] 82.6% | inhibition [6] 0.42% | RAM network inhibition [7] 4.89%

CC1Cc2ccccc2N1C(=O)C1CCCN(S(=O)(=O)c2cccc3cccnc23)C1 (configuration not stated)
inactive: growth inhibition [1] -6.46% | growth inhibition [2] -11% | viability increase [3] -5.48% | viability [4] 67.9% | viability [5] 62.2% | inhibition [6] 2.08% | RAM network inhibition [7] 7.93%

O=C(C1CCCN(S(=O)(=O)c2cccc3cccnc23)C1)N1CCN(c2ccc(F)cc2)CC1 (configuration not stated)
inactive: growth inhibition [1] 2.49% | growth inhibition [2] 2.17% | viability increase [3] -0.16% | viability [4] 47.9% | viability [5] 61.8% | inhibition [6] -0.585% | RAM network inhibition [7] 2.25%

[O-]/[N+](=C\c1ccncc1)c1ccc(Br)cc1
inactive: growth inhibition [1] -15% | growth inhibition [2] -19.9% | viability increase [3] -4.14% | viability [4] 83.7% | viability [5] 87.9% | inhibition [6] 2.81% | RAM network inhibition [7] 6.02%

COc1cc(C2C(C(=O)c3cccs3)=C(O)C(=O)N2Cc2ccco2)cc(OC)c1OC (configuration not stated)
inactive: growth inhibition [1] -6.95% | growth inhibition [2] -3.81% | viability increase [3] -4.93% | viability [4] 93.1% | viability [5] 92.4% | inhibition [6] 2.94% | RAM network inhibition [7] 5%

COc1ccc(CNC(=O)CS(=O)Cc2nc(-c3ccccc3C)oc2C)cc1 (configuration not stated)
inactive: growth inhibition [1] -3.65% | growth inhibition [2] 10.4% | viability increase [3] -0.34% | viability [4] 96.7% | viability [5] 101% | inhibition [6] 0.275% | RAM network inhibition [7] 1.98%

COc1ccc(C(c2sc3ncnn3c2O)N2CC(C)OC(C)C2)cc1OC (configuration not stated)
inactive: growth inhibition [1] 0.335% | growth inhibition [2] -6.37% | viability increase [3] -1% | viability [4] 102% | viability [5] 87.3% | inhibition [6] 0.55% | RAM network inhibition [7] 0.12%

CCn1nnc(NC(=O)c2ccc(C(C)(C)C)cc2)n1
inactive: growth inhibition [1] -24.7% | growth inhibition [2] -6.88% | viability increase [3] -0.53% | viability [4] 90.2% | viability [5] 90.9% | inhibition [6] 1.79% | RAM network inhibition [7] -0.37%

Cc1ccccc1-c1nnc(-c2ccccc2)o1
inactive: growth inhibition [1] -0.03% | growth inhibition [2] -4.75% | viability increase [3] -4.15% | viability [4] 80.9% | viability [5] 83.1% | inhibition [6] 1.82% | RAM network inhibition [7] 0.2%

COc1ccc(-c2nnc(SCC(=O)NC(C)C)n2CC2CCCO2)cc1OC (configuration not stated)
inactive: growth inhibition [1] 1.07% | growth inhibition [2] -3.87% | viability increase [3] 0.35% | viability [4] 103% | viability [5] 98.3% | inhibition [6] 1.69% | RAM network inhibition [7] -0.58%

O=C(c1ccc2nc(N3CCOCC3)sc2c1)N1CCN(C(=O)c2ccco2)CC1
inactive: growth inhibition [1] -4.29% | growth inhibition [2] 2.97% | viability increase [3] -1.45% | viability [4] 105% | viability [5] 95.8% | inhibition [6] 0.86% | RAM network inhibition [7] 3.05%

Cn1c(SCCSc2nnc(-c3ccccc3)n2C)nnc1-c1ccccc1
inactive: growth inhibition [1] -12.1% | growth inhibition [2] 8.02% | viability increase [3] -0.26% | viability [4] 97.4% | viability [5] 93.8% | inhibition [6] 1.62% | RAM network inhibition [7] 5.17%

COc1cc2[nH]c(=O)n(CCCCCC(=O)NCCCN3CCOCC3)c(=O)c2cc1OC
inactive: growth inhibition [1] -9.12% | growth inhibition [2] -24.8% | viability increase [3] -1.27% | viability [4] 97.8% | viability [5] 89.6% | inhibition [6] 0.585% | RAM network inhibition [7] -0.68%

Cc1ccc(NC(=O)C2C3C=CC4(CN(Cc5cccnc5)C(=O)C24)O3)cc1 (configuration not stated)
inactive: growth inhibition [1] 5.17% | growth inhibition [2] -7.85% | viability increase [3] -1.21% | viability [4] 74.4% | viability [5] 97.3% | inhibition [6] 0.77% | RAM network inhibition [7] 2.87%

COc1ccc(C)cc1NC(=O)CSc1nnc(-c2ccco2)n1Cc1ccco1
inactive: growth inhibition [1] -0.8% | growth inhibition [2] 10.4% | viability increase [3] -2.06% | viability [4] 99.8% | viability [5] 90.8% | inhibition [6] 2.08% | RAM network inhibition [7] 6.62%

COCn1c(-c2cccc(Br)c2)nc2ccccc21
inactive: growth inhibition [1] -10.2% | growth inhibition [2] 3.42% | viability increase [3] -4.2% | viability [4] 85.2% | viability [5] 86.8% | inhibition [6] 1.17% | RAM network inhibition [7] 3.8%

O=C(CN(Cc1ccccc1F)S(=O)(=O)c1ccc(Cl)cc1)NCCCO
inactive: growth inhibition [1] -12.7% | growth inhibition [2] -2.21% | viability increase [3] -2.15% | viability [4] 102% | viability [5] 93.7% | inhibition [6] 0.495% | RAM network inhibition [7] 1.84%
